# Measured values gathered from unrelated publications.
# Compare with care: the assays were run in different laboratories.
# PFF0160c: Dihydroorotate dehydrogenase (quinone), mitochondrial (PFF0160c, Plasmodium falciparum, UniProt Q08210)
# OPRK1: Kappa-type opioid receptor (OPRK1, Homo sapiens, UniProt P41145)
# PROC: Vitamin K-dependent protein C (PROC, Homo sapiens, UniProt P04070)
# PFF0160c E182D: Dihydroorotate dehydrogenase (quinone), mitochondrial (PFF0160c, Plasmodium falciparum, UniProt Q08210, E182D)
SMILES,target,test,IC50 [nM]
Cc1nc(NC2CCc3cc(Cl)ccc3C2)c2c(C)noc2n1 (stereo not drawn),PFF0160c,"enzyme activity, inhibitor, absorbance",120
O=S(=O)(O)c1nc2ccccc2[nH]1,"racE (Bacillus subtilis, UniProt P94556, N75L)","enzyme activity, inhibitor, absorbance",198000
Cc1nc(NC2CCc3cc(Br)ccc3C2)c2c(C)noc2n1 (stereo not drawn),PFF0160c,"enzyme activity, inhibitor, absorbance",530
Cc1cc(Nc2ccc(C)c(Cl)c2)n2nc(C(F)(F)F)nc2n1,PFF0160c,"enzyme activity, inhibitor, absorbance",29.1
Cc1c(Cc2ccc(C(F)(F)F)nc2)c[nH]c1C(=O)NC(C)c1cc(C(N)=O)[nH]n1 (stereo not drawn),PFF0160c,"enzyme activity, inhibitor, absorbance",350
Cc1nc(NC2CCc3ccc(Cl)cc3C2)c2c(C)noc2n1 (stereo not drawn),PFF0160c,"enzyme activity, inhibitor, absorbance",17
CNC(=O)[C@H](C)NC(=O)c1[nH]cc(Cc2ccc(C(F)(F)F)nc2)c1C,PFF0160c,"enzyme activity, inhibitor, absorbance",39000
Cc1nc(Nc2ccc(C)c(Cl)c2)c2c(C)noc2n1,PFF0160c,"enzyme activity, inhibitor, absorbance",130
Cc1ccc(O)c([C@H](CCN(C(C)C)C(C)C)c2ccccc2)c1,OPRK1,"ligand displacement, radioligand",6710
CC(c1ccc(Cl)c(Cl)c1)c1nn2c(-c3ccccc3F)nnc2s1 (stereo not drawn),PFF0160c,"enzyme activity, inhibitor, absorbance",541
Cc1noc2nc(C(F)(F)F)nc(NC3Cc4cc(F)c(F)cc4C3)c12,PFF0160c,"enzyme activity, inhibitor, absorbance",110
CCc1nc2nc(C)cc(Nc3ccc4c(c3)OCCO4)n2n1,PFF0160c,"enzyme activity, inhibitor, absorbance",492
CCOC(=O)c1ccc(OC(=O)CCCCCN=C(N)N)cc1,PROC,"enzyme activity, inhibitor",1400
Cc1noc2nc(C(F)(F)F)nc(Nc3ccc(S(F)(F)(F)(F)F)cc3)c12,PFF0160c,"enzyme activity, inhibitor, absorbance",250
CC[C@H]1NC(=O)[C@@H]2CSC(=N2)[C@H](Cc2ccccc2)N(C)C(=O)[C@@H]2CCCN2C(=O)[C@H](C(C)C)N(C)C(=O)[C@H](Cc2ccccc2)OC(=O)[C@H](C)[C@@H](C)NC(=O)[C@@H]([C@@H](C)O)NC(=O)[C@@H](CC(C)C)N(C)C(=O)[C@@H]2CSC1=N2,PROC,"enzyme activity, inhibitor",62000
CCNC(=O)c1ccc(-n2nc(C)cc2-c2ccccc2)cc1,PFF0160c,"enzyme activity, inhibitor, absorbance",740
Cc1c(C2(c3cccc(C(F)(F)F)c3)CC2)c[nH]c1C(=O)NC(C)c1nc[nH]n1 (stereo not drawn),PFF0160c,"enzyme activity, inhibitor, absorbance",30000
O=C(Nc1ccccc1)OCC(CN1CCCCC1)OC(=O)Nc1ccccc1 (stereo not drawn),OPRK1,"ligand displacement, radioligand",1420
Cc1c(Cc2ccc(F)c(F)c2)c[nH]c1C(=O)NC(C)c1nc[nH]n1 (stereo not drawn),PFF0160c,"enzyme activity, inhibitor, absorbance",> 100000
COc1ccc(C(=O)NCC(C)(C)c2nc(-c3ccc(Cl)c(O)c3)c(-c3ccncc3)[nH]2)cc1OCCN(C(C)C)C(C)C,PFF0160c,"enzyme activity, inhibitor, absorbance",> 10000
Cc1c(C(=O)NC(C)c2nc[nH]n2)[nH]c(Cl)c1Cc1ccc(C(F)(F)F)nc1 (stereo not drawn),PFF0160c,"enzyme activity, inhibitor, absorbance",> 100000
CN(C)S(=O)(=O)c1ccc(Sc2ccccc2)c(C(=O)N2CCCC(C(N)=O)C2)c1 (stereo not drawn),PFF0160c,"enzyme activity, inhibitor, absorbance",3670
Cc1cc(C(C)NC(=O)c2[nH]cc(-c3n[nH]c4cc(C(F)(F)F)ccc34)c2C)no1 (stereo not drawn),PFF0160c,"enzyme activity, inhibitor, absorbance",> 100000
CC(=O)c1c(Nc2c(C)cc(C)cc2C)oc(C)cc1=O,PFF0160c E182D,"enzyme activity, inhibitor, absorbance",659
Cc1cc(C(C)NC(=O)c2[nH]cc(Cc3ccc(C(F)(F)F)nc3)c2C)n[nH]1 (stereo not drawn),PFF0160c,"enzyme activity, inhibitor, absorbance",100
CCc1ccccc1N=C1c2c(cccc2[N+](=O)[O-])C(=O)C1C(C)=O (stereo not drawn),PFF0160c E182D,"enzyme activity, inhibitor, absorbance",384
O=C(CCCC(=O)N1CCN(C(=O)c2cc(Cc3n[nH]c(=O)c4ccccc34)ccc2F)CC1)NCCNC(=O)C1CC2C=CC1C2 (stereo not drawn),"Poly [ADP-ribose] polymerase 1 (PARP1, Homo sapiens, UniProt P09874)","enzyme activity, inhibitor",10.1
